# ChEMBL document CHEMBL3102840, “Synthesis and anti-proliferative activity of aromatic substituted 5-((1-benzyl-1H-indol-3-yl)methylene)-1,3-dimethylpyrimidine-2,4,6(1H,3H,5H)-trione analogs against human tumor cell lines” (2014)
# Columns and labels:
# Type in all cases: functional
# A498 [1] = test: Cytotoxicity against human A498 cells after 48 hrs by SRB assay; conditions: A498, 48 h
# Procedure, shortened: (§1)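 Five-dose run from the sixty-line panel, at 10−4, 10−5, 10−6, 10−7 and 10−8 M. SRB-stain OD is read just before compound addition, after 48 hrs of exposure, and in vehicle controls, giving percentage growth; negative growth indicates cytotoxicity. GI50 is the concentration giving 50% reduction in net protein increase versus control cells. LC50 is the concentration lethal to 50% of cells.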
# MDA-MB-468 [2] = test: Cytotoxicity against human MDA-MB-468 cells assessed as growth inhibition at 10 uM after 48 hrs by SRB assay; conditions: MDA-MB-468, 48 h, read-out: GI
# Procedure, shortened: (§2)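 Single-dose screen at 10µM across the sixty-cell-line panel. Percentage growth is derived from SRB-stain OD taken just before compound exposure, after 48 hrs exposure, and in vehicle-treated controls. Negative values indicate cytotoxicity.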
# NCI-H226 [3] = test: Cytotoxicity against human NCI-H226 cells after 48 hrs by SRB assay; conditions: NCI-H226, 48 h; for CC50: read-out: LC50 (the source's name); procedure, shortened: as §1
# IGROV-1 = test: Cytotoxicity against human IGROV1 cells after 48 hrs by SRB assay; conditions: IGROV-1, 48 h; for CC50: read-out: LC50 (the source's name); procedure, shortened: as §1
# TK-10 [4] = test: Cytotoxicity against human TK10 cells after 48 hrs by SRB assay; conditions: TK-10, 48 h; for CC50: read-out: LC50 (the source's name); procedure, shortened: as §1
# OVCAR-8 = test: Cytotoxicity against human OVCAR8 cells after 48 hrs by SRB assay; conditions: OVCAR-8, 48 h; for CC50: read-out: LC50 (the source's name); procedure, shortened: as §1
# MDA-MB-231 = test: Cytotoxicity against human MDA-MB-231 cells after 48 hrs by SRB assay; conditions: MDA-MB-231, 48 h; for CC50: read-out: LC50 (the source's name); procedure, shortened: as §1
# SW-620 = test: Cytotoxicity against human SW620 cells after 48 hrs by SRB assay; conditions: SW-620, 48 h; for CC50: read-out: LC50 (the source's name); procedure, shortened: as §1
# TK-10 [5] = test: Cytotoxicity against human TK10 cells assessed as growth inhibition at 10 uM after 48 hrs by SRB assay; conditions: TK-10, 48 h, read-out: GI; procedure, shortened: as §2
# COLO 205 = test: Cytotoxicity against human COLO205 cells after 48 hrs by SRB assay; conditions: COLO 205, 48 h; for CC50: read-out: LC50 (the source's name); procedure, shortened: as §1
# A498 [6] = test: Cytotoxicity against human A498 cells assessed as growth inhibition at 10 uM after 48 hrs by SRB assay; conditions: A498, 48 h, read-out: GI; procedure, shortened: as §2
# 786-0 = test: Cytotoxicity against human 786-0 cells after 48 hrs by SRB assay; conditions: 786-0, 48 h; procedure, shortened: as §1
# RXF 393 = test: Cytotoxicity against human RXF393 cells after 48 hrs by SRB assay; conditions: RXF 393, 48 h; procedure, shortened: as §1
# SK-MEL-2 = test: Cytotoxicity against human SK-MEL-2 cells after 48 hrs by SRB assay; conditions: SK-MEL-2, 48 h; procedure, shortened: as §1
# K562 = test: Cytotoxicity against human K562 cells after 48 hrs by SRB assay; conditions: K562, 48 h; for CC50: read-out: LC50 (the source's name); procedure, shortened: as §1
# [7] = Cytotoxicity against human UACC257 cells after 48 hrs by SRB assay; conditions: UACC-257, 48 h; for CC50: read-out: LC50 (the source's name); procedure, shortened: as §1
# NCI-H460 = test: Cytotoxicity against human NCI-H460 cells after 48 hrs by SRB assay; conditions: NCI-H460, 48 h; for CC50: read-out: LC50 (the source's name); procedure, shortened: as §1
# [8] = Cytotoxicity against human NCI-ADR-RES cells after 48 hrs by SRB assay; conditions: for CC50: read-out: LC50 (the source's name); procedure, shortened: as §1
# UACC-62 = test: Cytotoxicity against human UACC62 cells after 48 hrs by SRB assay; conditions: UACC-62, 48 h; procedure, shortened: as §1
# NCI-H226 [9] = test: Cytotoxicity against human NCI-H226 cells assessed as growth inhibition at 10 uM after 48 hrs by SRB assay; conditions: NCI-H226, 48 h, read-out: GI; procedure, shortened: as §2
# HCT-116 = test: Cytotoxicity against human HCT116 cells after 48 hrs by SRB assay; conditions: HCT-116, 48 h; procedure, shortened: as §1
# SR = test: Cytotoxicity against human SR cells after 48 hrs by SRB assay; procedure, shortened: as §1
# [10] = Cytotoxicity against human OVCAR5 cells assessed as growth inhibition at 10 uM after 48 hrs by SRB assay; conditions: OVCAR-5, 48 h, read-out: GI; procedure, shortened: as §2
# NCI-H23 = test: Cytotoxicity against human NCI-H23 cells after 48 hrs by SRB assay; conditions: NCI-H23, 48 h; procedure, shortened: as §1
# SF-295 = test: Cytotoxicity against human SF295 cells after 48 hrs by SRB assay; conditions: SF-295, 48 h; procedure, shortened: as §1
# MCF7 = test: Cytotoxicity against human MCF7 cells after 48 hrs by SRB assay; conditions: MCF7, 48 h; procedure, shortened: as §1
# BT-549 = test: Cytotoxicity against human BT549 cells after 48 hrs by SRB assay; conditions: BT-549, 48 h; for CC50: read-out: LC50 (the source's name); procedure, shortened: as §1
# SN12C = test: Cytotoxicity against human SN12C cells after 48 hrs by SRB assay; conditions: for CC50: read-out: LC50 (the source's name); procedure, shortened: as §1
# MDA-MB-468 [11] = test: Cytotoxicity against human MDA-MB-468 cells after 48 hrs by SRB assay; conditions: MDA-MB-468, 48 h; procedure, shortened: as §1
# T47D = test: Cytotoxicity against human T47D cells after 48 hrs by SRB assay; procedure, shortened: as §1
# HOP-62 = test: Cytotoxicity against human HOP62 cells after 48 hrs by SRB assay; conditions: HOP-62, 48 h; for CC50: read-out: LC50 (the source's name); procedure, shortened: as §1
# SK-MEL-5 = test: Cytotoxicity against human SK-MEL-5 cells after 48 hrs by SRB assay; conditions: SK-MEL-5, 48 h; procedure, shortened: as §1
# SK-OV-3 = test: Cytotoxicity against human SKOV3 cells after 48 hrs by SRB assay; conditions: SK-OV-3, 48 h; procedure, shortened: as §1
# MDA-MB-435 = test: Cytotoxicity against human MDA-MB-435 cells after 48 hrs by SRB assay; conditions: MDA-MB-435, 48 h; procedure, shortened: as §1
# [12] = Cytotoxicity against human OVCAR5 cells after 48 hrs by SRB assay; conditions: OVCAR-5, 48 h; for CC50: read-out: LC50 (the source's name); procedure, shortened: as §1
# LOX IMVI = test: Cytotoxicity against human LOXIMVI cells after 48 hrs by SRB assay; conditions: for CC50: read-out: LC50 (the source's name); procedure, shortened: as §1
# SNB-19 = test: Cytotoxicity against human SNB19 cells after 48 hrs by SRB assay; conditions: SNB-19, 48 h; procedure, shortened: as §1
compound,measurement,setting,value
CN1C(=O)C(=Cc2cn(Cc3ccc(F)cc3)c3ccccc23)C(=O)N(C)C1=O,GI50,A498 [1],0.07 µM
same,LC50,A498 [1],0.67 µM
same,inhibition of growth at 10 µM,MDA-MB-468 [2],-71%
same,GI50,NCI-H226 [3],2.56 µM
same,CC50,NCI-H226 [3],> 100 µM
same,GI50,IGROV-1,4.33 µM
same,CC50,IGROV-1,> 100 µM
same,GI50,TK-10 [4],0.59 µM
same,CC50,TK-10 [4],> 100 µM
same,GI50,OVCAR-8,> 100 µM
same,CC50,OVCAR-8,> 100 µM
same,GI50,MDA-MB-231,23.6 µM
same,CC50,MDA-MB-231,> 100 µM
same,GI50,SW-620,> 100 µM
same,CC50,SW-620,> 100 µM
same,inhibition of growth at 10 µM,TK-10 [5],-15%
same,GI50,COLO 205,1.44 µM
same,CC50,COLO 205,> 100 µM
same,inhibition of growth at 10 µM,A498 [6],-85%
same,GI50,786-0,22.7 µM
same,LC50,786-0,> 100 µM
same,GI50,RXF 393,14.9 µM
same,"LC50 (lethal concentration, 50%)",RXF 393,> 100 µM
same,GI50,SK-MEL-2,6.35 µM
same,CC50,K562,> 100 µM
same,GI50,[7],2.52 µM
same,CC50,[7],> 100 µM
same,GI50,NCI-H460,0.37 µM
same,CC50,NCI-H460,> 100 µM
same,GI50,[8],> 100 µM
same,CC50,[8],> 100 µM
same,GI50,UACC-62,2.89 µM
same,LC50,UACC-62,> 100 µM
same,inhibition of growth at 10 µM,NCI-H226 [9],-78%
same,GI50,HCT-116,6.26 µM
same,LC50,HCT-116,> 100 µM
same,GI50,SR,> 100 µM
same,"LC50 (lethal concentration, 50%)",SR,> 100 µM
same,inhibition of growth at 10 µM,[10],-33%
same,GI50,NCI-H23,51.5 µM
same,LC50,NCI-H23,> 100 µM
same,GI50,SF-295,1.97 µM
same,LC50,SF-295,> 100 µM
same,GI50,MCF7,> 100 µM
same,LC50,MCF7,> 100 µM
same,GI50,BT-549,24.1 µM
same,CC50,BT-549,> 100 µM
same,GI50,SN12C,> 100 µM
same,CC50,SN12C,> 100 µM
same,GI50,MDA-MB-468 [11],0.03 µM
same,LC50,MDA-MB-468 [11],0.5 µM
same,GI50,T47D,5.38 µM
same,LC50,T47D,> 100 µM
same,GI50,HOP-62,7.7 µM
same,CC50,HOP-62,> 100 µM
same,GI50,SK-MEL-5,> 100 µM
same,LC50,SK-MEL-5,> 100 µM
same,GI50,SK-OV-3,15.3 µM
same,LC50,SK-OV-3,> 100 µM
same,GI50,MDA-MB-435,> 100 µM
same,LC50,MDA-MB-435,> 100 µM
same,GI50,[12],0.11 µM
same,CC50,[12],> 100 µM
same,GI50,LOX IMVI,> 100 µM
same,CC50,LOX IMVI,> 100 µM
same,GI50,SNB-19,26.7 µM
same,LC50,SNB-19,> 100 µM
COc1ccc(Cn2cc(C=C3C(=O)N(C)C(=O)N(C)C3=O)c3ccccc32)cc1,GI50,A498 [1],0.06 µM
same,LC50,A498 [1],5.27 µM
same,inhibition of growth at 10 µM,MDA-MB-468 [2],-65%
same,GI50,NCI-H226 [3],1.44 µM
same,CC50,NCI-H226 [3],53.9 µM
same,GI50,IGROV-1,1.93 µM
same,CC50,IGROV-1,> 100 µM
same,GI50,TK-10 [4],0.1 µM
same,CC50,TK-10 [4],72.5 µM
same,GI50,OVCAR-8,13.4 µM
same,CC50,OVCAR-8,88.6 µM
same,GI50,MDA-MB-231,5.86 µM
same,CC50,MDA-MB-231,> 100 µM
same,GI50,SW-620,6.89 µM
same,CC50,SW-620,> 100 µM
same,inhibition of growth at 10 µM,TK-10 [5],-12%
same,GI50,COLO 205,0.63 µM
same,CC50,COLO 205,45.3 µM
same,inhibition of growth at 10 µM,A498 [6],-92%
same,GI50,786-0,11.2 µM
same,LC50,786-0,> 100 µM
same,GI50,RXF 393,14.8 µM
same,"LC50 (lethal concentration, 50%)",RXF 393,> 100 µM
same,GI50,SK-MEL-2,2.78 µM
same,GI50,K562,2.18 µM
same,CC50,K562,> 100 µM
same,GI50,[7],1.54 µM
same,CC50,[7],38.2 µM
same,GI50,NCI-H460,0.81 µM
same,CC50,NCI-H460,82.8 µM
same,GI50,[8],3.59 µM
same,CC50,[8],> 100 µM
same,GI50,UACC-62,0.9 µM
same,LC50,UACC-62,68 µM
same,inhibition of growth at 10 µM,NCI-H226 [9],-55%
same,GI50,HCT-116,5.01 µM
same,LC50,HCT-116,> 100 µM
same,GI50,SR,5.43 µM
same,"LC50 (lethal concentration, 50%)",SR,> 100 µM
same,inhibition of growth at 10 µM,[10],-38%
same,GI50,NCI-H23,4.67 µM
same,LC50,NCI-H23,> 100 µM
same,GI50,SF-295,1.54 µM
same,LC50,SF-295,> 100 µM
same,GI50,MCF7,5.26 µM
same,LC50,MCF7,> 100 µM
same,GI50,BT-549,4.94 µM
same,CC50,BT-549,> 100 µM
same,GI50,SN12C,12.5 µM
same,CC50,SN12C,> 100 µM
same,GI50,MDA-MB-468 [11],0.04 µM
same,LC50,MDA-MB-468 [11],0.76 µM
same,GI50,T47D,3.53 µM
same,LC50,T47D,> 100 µM
same,GI50,HOP-62,6.22 µM
same,CC50,HOP-62,> 100 µM
same,GI50,SK-MEL-5,5.08 µM
same,LC50,SK-MEL-5,64.4 µM
same,GI50,SK-OV-3,5.03 µM
same,LC50,SK-OV-3,> 100 µM
same,GI50,MDA-MB-435,3.29 µM
same,LC50,MDA-MB-435,> 100 µM
same,GI50,[12],0.02 µM
same,CC50,[12],> 100 µM
same,GI50,LOX IMVI,5.45 µM
same,CC50,LOX IMVI,> 100 µM
same,GI50,SNB-19,15.8 µM
same,LC50,SNB-19,> 100 µM
